Experiment [1] concerns T47D. The experiment in a line: Inhibition of PR-B gene expression in human T47D cells harboring inactive DNA methyltransferase-1 at 100 nM by syber green assay. Type of experiment: functional, cell-based.
Experiment [2] relates to T47D. The experiment in a line: Inhibition of PR-A gene expression in human T47D cells at 25 nM by syber green assay in presence of 10 nM estradiol. Type of experiment: functional, cell-based.
Experiment [3] relates to T47D. The experiment in a line: Inhibition of PR-B gene expression in human T47D cells at 25 nM by syber green assay in presence of 10 nM estradiol. Type of experiment: functional, cell-based.
For experiment [4], the system named is T47D. The experiment in a line: Inhibition of PR-A mRNA gene expression in human T47D cells at 100 nM by syber green assay. Type of experiment: functional. Put shortly: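 T47D cells plated at 80,000/well without antibiotics two days before Oligofectamine transfection with agRNA duplex (25 or 100 nM final); medium changed at 24 h, harvest day 5 unless stated otherwise. TRIzol total RNA; PR mRNA by real-time PCR with SYBR Green: 50 °C 2 min, 95 °C 10 min, 40 cycles 95 °C 15 s/60 °C 1 min.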

The test system of experiment [5] is T47D. The experiment in a line: Inhibition of PR-B mRNA gene expression in human T47D cells at 100 nM by syber green assay. Type of experiment: functional. Put shortly:
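T47D cells in RPMI-1640 with 10% FBS, NEAA, insulin, 37 °C, 5% CO2. Plated two days before transfection without antibiotics. Oligofectamine-mediated duplex RNA transfection at 100 nM final, medium changed at 24 h, harvest five days post-transfection. Total RNA extracted with TRIzol. hPR mRNA quantified by SYBR Green qPCR: 50 °C 2 min, 95 °C 10 min, then 40 cycles of 95 °C 15 s / 60 °C 1 min.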

Experiment [6] relates to T47D. The experiment in a line: Inhibition of PR-A gene expression in human T47D cells harboring inactive DNA methyltransferase-1 at 100 nM by syber green assay. Type of experiment: functional, cell-based.

Calls of active or inactive are those of the source. No cut-off for these calls is given here. Bounds are passed on as bounds.

Drawing on ChEMBL document CHEMBL1250442, “Inhibiting gene expression at transcription start sites in chromosomal DNA with antigene RNAs” (Nat Chem Biol, 2005), this text covers inhibition for one molecule.

Turning to `Cc1cn([C@H]2C[C@H](OP(=O)(O)OC[C@H]3O[C@@H](n4cc(C)c(=O)[nH]c4=O)C[C@@H]3O)[C@@H](COP(=O)(O)O[C@H]3[C@@H](O)[C@H](n4ccc(N)nc4=O)O[C@@H]3COP(=O)(O)O[C@H]3[C@@H](O)[C@H](n4cnc5c(=O)[nH]c(N)nc54)O[C@@H]3COP(=O)(O)O[C@H]3[C@@H](O)[C@H](n4cnc5c(N)ncnc54)O[C@@H]3COP(=O)(O)O[C@H]3[C@@H](O)[C@H](n4ccc(N)nc4=O)O[C@@H]3COP(=O)(O)O[C@H]3[C@@H](O)[C@H](n4cnc5c(N)ncnc54)O[C@@H]3COP(=O)(O)O[C@H]3[C@@H](O)[C@H](n4ccc(N)nc4=O)O[C@@H]3COP(=O)(O)O[C@H]3[C@@H](O)[C@H](n4ccc(N)nc4=O)O[C@@H]3COP(=O)(O)O[C@H]3C[C@H](n4ccc(=O)[nH]c4=O)O[C@@H]3COP(=O)(O)O[C@H]3[C@@H](O)[C@H](n4cnc5c(=O)[nH]c(N)nc54)O[C@@H]3COP(=O)(O)O[C@H]3[C@@H](O)[C@H](n4cnc5c(N)ncnc54)O[C@@H]3COP(=O)(O)O[C@H]3[C@@H](O)[C@H](n4cnc5c(=O)[nH]c(N)nc54)O[C@@H]3COP(=O)(O)O[C@H]3[C@@H](O)[C@H](n4ccc(N)nc4=O)O[C@@H]3COP(=O)(O)O[C@H]3[C@@H](O)[C@H](n4cnc5c(=O)[nH]c(N)nc54)O[C@@H]3COP(=O)(O)O[C@H]3[C@@H](O)[C@H](n4ccc(N)nc4=O)O[C@@H]3COP(=O)(O)O[C@H]3[C@@H](O)[C@H](n4ccc(=O)[nH]c4=O)O[C@@H]3COP(=O)(O)O[C@H]3[C@@H](O)[C@H](n4ccc(N)nc4=O)O[C@@H]3CO[PH](=O)O[C@H]3[C@@H](O)[C@H](n4ccc(=O)[nH]c4=O)O[C@@H]3COP(=O)(O)O[C@H]3[C@@H](O)[C@H](n4ccc(N)nc4=O)O[C@@H]3COP(=O)(O)O[C@H]3[C@@H](O)[C@H](n4ccc(=O)[nH]c4=O)O[C@@H]3CO)O2)c(=O)[nH]c1=O` (stereo partly specified), the inhibition result in the experiment with T47D [1], in the experiment with T47D [2], in the experiment on T47D [3] and in the experiment on T47D [6] was “Active” throughout. The inhibition at 0.1 µM in the experiment on T47D [4] and in the experiment on T47D [5] was less than 20% throughout.
